According to ChEMBL document CHEMBL1139836, “Development of orally bioavailable and CNS penetrant biphenylaminocyclopropane carboxamide bradykinin B1 receptor antagonists” (J Med Chem, 2007):
Activity calls are given as the source filed them.

Columns and labels:
Rhesus monkey = test: Antidepressor effect in iv dosed rhesus monkey measured as blockade of DAK-induced blood pressure response; assay type: functional, Macaca mulatta
Summary of the method: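 Conscious rhesus monkeys primed with LPS 20 µg/kg iv and given 2 h equilibration. Baseline depressor response to des-Arg10-kallidin 0.3 µg/kg iv measured twice. Antagonist given as rising iv bolus doses of 3, 10, 30 and 100 µg/kg, each 5 min before a DAK challenge, with the fall in mean arterial pressure recorded. Plasma sampled 2 min after each dose. Crossover against vehicle, n = 3.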

[1] = Oral bioavailability in Mongrel dog at 3 mg/kg, po and 1 mg/kg, iv; assay type: ADME, organism-based, Canis lupus familiaris; settings: in vivo
Summary of the method: (§1)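 Mongrel dogs, n = 2, dosed orally at 3 mg/kg and iv at 1 mg/kg. F%, half-life in hours, clearance in mL/min/kg.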

[2] = Stability in monkey liver microsomes; assay type: ADME, Macaca mulatta, Microsome; settings: rhesus monkey
B1 bradykinin receptor [3] = molecular target: T1, B1 bradykinin receptor (Homo sapiens, UniProt P46663); test: Plasma concentration in hB1 knock-in-mouse at 20 mg/kg, po after 1 hr; assay type: ADME, organism-based; design: dose 20 mg/kg, route oral
T1 sequence (P46663 whole entry): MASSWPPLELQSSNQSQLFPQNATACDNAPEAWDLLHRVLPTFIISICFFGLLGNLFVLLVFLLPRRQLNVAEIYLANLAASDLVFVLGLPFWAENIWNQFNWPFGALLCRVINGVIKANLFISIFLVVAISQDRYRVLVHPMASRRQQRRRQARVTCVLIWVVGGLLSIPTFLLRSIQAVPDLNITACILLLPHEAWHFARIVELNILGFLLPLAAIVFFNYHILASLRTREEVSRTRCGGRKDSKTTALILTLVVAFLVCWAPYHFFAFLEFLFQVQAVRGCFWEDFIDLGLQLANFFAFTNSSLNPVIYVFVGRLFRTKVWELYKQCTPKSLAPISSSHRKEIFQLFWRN
Summary of the method: (§2)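 hB1 knock-in mice with CFA paw inflammation, dosed po at 6, 20 or 60 mg/kg in 0.5% methylcellulose with 10 mg/mL malic acid, pH 4. Plasma collected 60 min after dosing, following behavioural testing.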

B1 bradykinin receptor [4] = molecular target: T1, B1 bradykinin receptor; test: Plasma concentration in hB1 knock-in-mouse at 60 mg/kg, po after 1 hr; assay type: ADME, organism-based; design: dose 60 mg/kg, route oral; summary of the method: as §2
[5] = Half life in Mongrel dog at 3 mg/kg, po and 1 mg/kg, iv; assay type: ADME, organism-based, Canis lupus familiaris; settings: in vivo; summary of the method: as §1
Mus musculus [6] = test: Effect on complete Freund's adjuvant-induced hypersensitivity in mouse at 6 mg/kg, po; assay type: functional, organism-based; design: dose 6 mg/kg
Summary of the method: (§3)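 Humanized B1 knock-in mice and wild-type mice, 8-13 weeks old. Injected intraplantar with 30 µL of 50% CFA; 24 h later tested for von Frey tactile threshold (Dixon up-down). Then dosed po at 6, 20 or 60 mg/kg or vehicle (0.5% methylcellulose with 10 mg/mL malic acid, pH 4, 10 mL/kg). Paw withdrawal threshold read at 60 min. Two-way repeated-measures ANOVA with Tukey test.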

Liver microsomes [7] = test: Stability in human liver microsomes; assay type: ADME, Microsome
[8] = Oral bioavailability in Sprague-Dawley rat at 10 mg/kg, po and 2 mg/kg, iv; assay type: ADME, organism-based; settings: in vivo
Summary of the method: (§4)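 Sprague-Dawley rats, n = 3, dosed orally at 10 mg/kg and iv at 2 mg/kg. F% from oral versus iv exposure; half-life in hours, clearance in mL/min/kg.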

[9] = Half life in rhesus monkey at 3 mg/kg, po and 1 mg/kg, iv; assay type: ADME, organism-based, Macaca mulatta; settings: in vivo
Summary of the method: (§5)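 Rhesus monkeys, n = 2, dosed orally at 3 mg/kg and iv at 1 mg/kg. F%, half-life in hours, clearance in mL/min/kg.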

[10] = Clearance in Sprague-Dawley rat at 10 mg/kg, po and 2 mg/kg, iv; assay type: ADME, organism-based; settings: in vivo; summary of the method: as §4
[11] = Stability in human hepatocytes; assay type: ADME, cell-based, Hepatocyte
[12] = Stability in rat hepatocytes; assay type: ADME, cell-based, Hepatocyte
Liver microsomes [13] = test: Stability in rat liver microsomes; assay type: ADME, Microsome
[14] = Clearance in Mongrel dog at 3 mg/kg, po and 1 mg/kg, iv; assay type: ADME, organism-based, Canis lupus familiaris; settings: in vivo; summary of the method: as §1
[15] = Oral bioavailability in rhesus monkey at 3 mg/kg, po and 1 mg/kg, iv; assay type: ADME, organism-based, Macaca mulatta; settings: in vivo; summary of the method: as §5
B1 bradykinin receptor [16] = molecular target: T1, B1 bradykinin receptor; test: Plasma concentration in hB1 knock-in-mouse at 6 mg/kg, po after 1 hr; assay type: ADME, organism-based; design: dose 6 mg/kg, route oral; summary of the method: as §2
[17] = molecular target: T2, B1 bradykinin receptor (Homo sapiens) (UniProt P46663); test: Reversal of complete Freund's adjuvant-induced hyperalgesia in orally dosed hB1 knock-in-mouse; assay type: functional, organism-based; summary of the method: as §3
T2 sequence (whole entry): T1 sequence (P46663 whole entry)

[18] = Ratio of drug level in brain against plasma in African green monkey at 2 mg/kg, iv; settings: read-out: BPR
[19] = Stability in dog liver microsomes; assay type: ADME, Canis lupus familiaris, Microsome
Mus musculus [20] = test: Effect on complete Freund's adjuvant-induced hypersensitivity in mouse at 60 mg/kg, po; assay type: functional, organism-based; design: dose 60 mg/kg; summary of the method: as §3
[21] = Half life in Sprague-Dawley rat at 10 mg/kg, po and 2 mg/kg, iv; assay type: ADME, organism-based; settings: in vivo; summary of the method: as §4
[22] = Clearance in rhesus monkey at 3 mg/kg, po and 1 mg/kg, iv; assay type: ADME, organism-based, Macaca mulatta; settings: in vivo; summary of the method: as §5
[23] = Stability in monkey hepatocytes; assay type: ADME, cell-based, Macaca mulatta, Hepatocyte; settings: rhesus monkey
Mus musculus [24] = test: Effect on complete Freund's adjuvant-induced hypersensitivity in mouse at 20 mg/kg, po; assay type: functional, organism-based; design: dose 20 mg/kg; summary of the method: as §3

bioavailability [1]: 33%
Stability [2]: Stable
concentration at 1 h (B1 bradykinin receptor [3]): 3.5 µM
concentration at 1 h (B1 bradykinin receptor [4]): 5 µM
half-life [5]: 1.8 h
Stability (Liver microsomes [7]): Stable
bioavailability [8]: 34%
half-life [9]: 1.7 h
clearance [10]: 40 mL/min/kg
Stability [11]: Stable
Stability [12]: Stable
Stability (Liver microsomes [13]): Stable
clearance [14]: 9 mL/min/kg
bioavailability [15]: 31%
concentration at 1 h (B1 bradykinin receptor [16]): 1 µM
ED50 [17]: 9.76 mg/kg
Kp [18]: 0.4
Stability [19]: Stable
half-life [21]: 0.4 h
clearance [22]: 13 mL/min/kg
Stability [23]: Stable
Structure (SMILES): COC(=O)c1c(Cl)cccc1-c1ccc([C@@H](C)NC(=O)C2(NC(=O)C(F)(F)F)CC2)c(F)c1 [MK0686]
AD90 (Rhesus monkey): 0.047 mg/kg
Activity (Mus musculus [6]): inactive
Activity (Mus musculus [20]): inactive
Activity (Mus musculus [24]): inactive
